Data taken from ChEMBL document CHEMBL1124846, “Synthesis, antiproliferative, and antiviral activity of certain 4-substituted and 4,5-disubstituted 7-[(1,3-dihydroxy-2-propoxy)methyl]pyrrolo[2,3-d]pyrimidines” (J Med Chem, 1990).
Where “and” joins values, the source holds several entries; their conditions need not be identical. Equal entries are not always repeated.

Key:
Human alphaherpesvirus 1 [1] = assay: Inhibition of herpes simplex virus (HSV-1) in plaque reduction assay; format: functional, organism-based
Procedure, shortened: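 HSV-1 S-148 strain plaque reduction in BSC-1 monkey kidney monolayers, with about 100 PFU inoculum and compound dissolved in the overlay medium. IC50 came from linear regression of percent inhibition against log concentration, with a positive control in each set.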

Human alphaherpesvirus 1 [2] = assay: Inhibition of herpes simplex virus (HSV-1) in yield reduction assay; format: functional, organism-based
Human betaherpesvirus 5 = assay: Inhibition of human cytomegalovirus (HCMV) in plaque reduction assay; format: functional, organism-based
Procedure, shortened: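 HCMV Towne strain (plaque-purified P0) plaque reduction in HFF monolayers in MEM(E) with 10% FBS. Inoculum held about 50 PFU, with compound dissolved in the overlay medium. IC50 came from linear regression of percent inhibition against log concentration, with ganciclovir or acyclovir positive controls in every set; two to five experiments.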

[3] = Cytotoxic activity against HFF cells.; format: cell-based; conditions: Homo sapiens
Procedure, shortened: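 Cytotoxicity was scored visually in uninfected HFF or BSC-1 monolayers within the plaque-reduction assays. Drug-induced cytopathology was read at 35- and 60-fold magnification on a 0 to 4+ scale on the day plaques were stained and counted.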

Neoplastic cell line [4] = assay: Cytotoxic activity against KB cells.; format: cell-based; conditions: Homo sapiens
Procedure, shortened: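 KB cells (human oral epidermoid carcinoma) grown in MEM(H) with 5% FBS. Compound effect on incorporation of radiolabelled precursors into DNA, RNA and protein was measured. IC50s came from linear regression of percent inhibition against log concentration, and the three IC50s were averaged.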

L1210 [5] = assay: In vitro inhibition of L1210 cell growth.; format: functional, Mus musculus; set-up: concentration or dose not given beside the values
Procedure, shortened: (§1)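 Murine L1210 leukemia cells in static suspension culture in Fischer's medium with compound for 4 days. Growth rate is the ratio of control to treated population doubling time; where the rate changed, the final rate was used. IC50 is the concentration giving 50% of control growth rate; single-concentration value at 100 μM.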

L1210 [6] = assay: In vitro inhibition of L1210 cell growth to half of the control rate; format: functional, cell-based; conditions: Mus musculus; procedure, shortened: as §1
[7] = Compound was evaluated for cytotoxic activity against BSC cells; format: cell-based; conditions: Cercopithecidae
Procedure, shortened: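 Visual cytotoxicity in uninfected areas of plaque-reduction cultures. HFF cells grown in MEM(E) + 10% FBS for HCMV (Towne) assays; BSC-1 cells for HSV-1 (S-148) assays. Drug in overlay medium. Cytopathology scored 0 to 4+ at 35- and 60-fold magnification on the staining day.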

Neoplastic cell line [8] = assay: Compound was evaluated for cytotoxic activity against KB cells; format: cell-based; conditions: Homo sapiens
Procedure, shortened: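 KB cells grown in MEM(H) + 5% FBS. Compound effects measured on radiolabelled precursor incorporation into DNA, RNA and protein. IC50s from linear regression of percent inhibition vs log concentration. The three IC50s were averaged, with 2–5 experiments averaged. Runs rejected if the acyclovir/ganciclovir control deviated >1.5 SD from its mean.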

Mus musculus [9] = assay: Compound was evaluated for percent mortality of mice inoculated with murine cytomegalovirus at a concentration of 5.6 mg/kg at 48 h; format: ADME, organism-based; set-up: dose 5.6 mg/kg; conditions: in vivo
Procedure, shortened: (§2)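 Three-week-old female Swiss Webster mice infected ip with 2×10^5 PFU MCMV Smith strain; groups of 15 given drug ip twice daily for 5 days, starting 6, 24 or 48 h after inoculation. Toxicity controls received drug without virus. Mortality followed daily for 21 days; final mortality compared with placebo by Fisher Exact Test.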

Mus musculus [10] = assay: Compound was evaluated for percent mortality of mice inoculated with murine cytomegalovirus at a concentration of 5.6 mg/kg at 6 h; format: ADME, organism-based; set-up: dose 5.6 mg/kg; conditions: in vivo; procedure, shortened: as §2
Mus musculus [11] = assay: Compound was evaluated for percent mortality of mice inoculated with murine cytomegalovirus at a concentration of 0.6 mg/kg at 24 h; format: organism-based; set-up: dose 0.6 mg/kg; conditions: in vivo
Procedure, shortened: (§3)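 Three-week-old female Swiss Webster mice inoculated ip with 2×10^5 PFU MCMV Smith strain. Groups of 15 dosed ip twice daily for 5 days, starting 6, 24 or 48 h post-inoculation. Held 21 days with daily mortality checks. Final mortality and mean day of death (dying animals) computed. Mortality versus placebo by Fisher Exact Test, MDD by Mann–Whitney U-rank test.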

Mus musculus [12] = assay: Compound was evaluated for percent mortality of mice inoculated with murine cytomegalovirus at a concentration of 0.6 mg/kg at 48 h; format: organism-based; set-up: dose 0.6 mg/kg; conditions: in vivo; procedure, shortened: as §3
Mus musculus [13] = assay: Compound was evaluated for percent mortality of mice inoculated with murine cytomegalovirus at a concentration of 0.6 mg/kg at 6 h; format: organism-based; set-up: dose 0.6 mg/kg; conditions: in vivo; procedure, shortened: as §3
Mus musculus [14] = assay: Compound was evaluated for percent mortality of mice inoculated with murine cytomegalovirus at a concentration of 1.9 mg/kg at 24 h; format: organism-based; set-up: dose 1.9 mg/kg; conditions: in vivo; procedure, shortened: as §3
Mus musculus [15] = assay: Compound was evaluated for percent mortality of mice inoculated with murine cytomegalovirus at a concentration of 1.9 mg/kg at 48 h; format: organism-based; set-up: dose 1.9 mg/kg; conditions: in vivo; procedure, shortened: as §3
Mus musculus [16] = assay: Compound was evaluated for percent mortality of mice inoculated with murine cytomegalovirus at a concentration of 1.9 mg/kg at 6 h; format: organism-based; set-up: dose 1.9 mg/kg; conditions: in vivo; procedure, shortened: as §3
Mus musculus [17] = assay: Compound was evaluated for percent mortality of mice inoculated with murine cytomegalovirus at a concentration of 16.7 mg/kg at 24 h; format: organism-based; set-up: dose 16.7 mg/kg; conditions: in vivo; procedure, shortened: as §3
Mus musculus [18] = assay: Compound was evaluated for percent mortality of mice inoculated with murine cytomegalovirus at a concentration of 16.7 mg/kg at 48 h; format: organism-based; set-up: dose 16.7 mg/kg; conditions: in vivo; procedure, shortened: as §3
Mus musculus [19] = assay: Compound was evaluated for percent mortality of mice inoculated with murine cytomegalovirus at a concentration of 16.7 mg/kg at 6 h; format: organism-based; set-up: dose 16.7 mg/kg; conditions: in vivo; procedure, shortened: as §3
Mus musculus [20] = assay: Compound was evaluated for percent mortality of mice inoculated with murine cytomegalovirus at a concentration of 5.6 mg/kg at 24 h; format: ADME, organism-based; set-up: dose 5.6 mg/kg; conditions: in vivo; procedure, shortened: as §2
Mus musculus [21] = assay: Compound was evaluated for 15 mice treated ip twice daily for 5 days at a dose of 0.6 mg/kg at 24 h followed (MCMV) virus inoculation; format: functional; conditions: route intraperitoneal; procedure, shortened: as §3
Mus musculus [22] = assay: Compound was evaluated for 15 mice treated ip twice daily for 5 days at a dose of 0.6 mg/kg at 48 h followed (MCMV) virus inoculation; format: functional; conditions: route intraperitoneal; procedure, shortened: as §3
Mus musculus [23] = assay: Compound was evaluated for 15 mice treated ip twice daily for 5 days at a dose of 0.6 mg/kg at 6 hr followed (MCMV) virus inoculation; format: functional; conditions: route intraperitoneal; procedure, shortened: as §3
Mus musculus [24] = assay: Compound was evaluated for 15 mice treated ip twice daily for 5 days at a dose of 1.9 mg/kg at 24 hr followed (MCMV) virus inoculation; format: functional; conditions: route intraperitoneal; procedure, shortened: as §3
Mus musculus [25] = assay: Compound was evaluated for 15 mice treated ip twice daily for 5 days at a dose of 1.9 mg/kg at 48 hr followed (MCMV) virus inoculation; format: functional; conditions: route intraperitoneal; procedure, shortened: as §3
Mus musculus [26] = assay: Compound was evaluated for 15 mice treated ip twice daily for 5 days at a dose of 1.9 mg/kg at 6 hr followed (MCMV) virus inoculation; format: functional; conditions: route intraperitoneal; procedure, shortened: as §3
Mus musculus [27] = assay: Compound was evaluated for 15 mice treated ip twice daily for 5 days at a dose of 16.7 mg/kg at 24 hr followed (MCMV) virus inoculation; format: functional; conditions: route intraperitoneal; procedure, shortened: as §3
Mus musculus [28] = assay: Compound was evaluated for 15 mice treated ip twice daily for 5 days at a dose of 16.7 mg/kg at 48 hr followed (MCMV) virus inoculation; format: functional; conditions: route intraperitoneal; procedure, shortened: as §3
Mus musculus [29] = assay: Compound was evaluated for 15 mice treated ip twice daily for 5 days at a dose of 16.7 mg/kg at 6 hr followed (MCMV) virus inoculation; format: functional; conditions: route intraperitoneal; procedure, shortened: as §3
Mus musculus [30] = assay: Compound was evaluated for 15 mice treated ip twice daily for 5 days at a dose of 5.6 mg/kg at 24 hr followed (MCMV) virus inoculation; format: functional; conditions: route intraperitoneal; procedure, shortened: as §3
Mus musculus [31] = assay: Compound was evaluated for 15 mice treated ip twice daily for 5 days at a dose of 5.6 mg/kg at 48 hr followed (MCMV) virus inoculation; format: functional; conditions: route intraperitoneal; procedure, shortened: as §3
Mus musculus [32] = assay: Compound was evaluated for 15 mice treated ip twice daily for 5 days at a dose of 5.6 mg/kg at 6 hr followed (MCMV) virus inoculation; format: functional; conditions: route intraperitoneal; procedure, shortened: as §3
Mus musculus [33] = assay: Compound was evaluated for mean day of death at 0.6 mg/kg at 48 h; format: functional; procedure, shortened: as §3
Mus musculus [34] = assay: Compound was evaluated for mean day of death at 0.6 mg/kg at 6 h; format: functional; procedure, shortened: as §3
Mus musculus [35] = assay: Compound was evaluated for mean day of death at 1.9 mg/kg at 24 h; format: functional; procedure, shortened: as §3
Mus musculus [36] = assay: Compound was evaluated for mean day of death at 1.9 mg/kg at 48 h; format: functional; procedure, shortened: as §3
Mus musculus [37] = assay: Compound was evaluated for mean day of death at 1.9 mg/kg at 6 h; format: functional; procedure, shortened: as §3
Mus musculus [38] = assay: Compound was evaluated for mean day of death at 16.7 mg/kg at 24 h; format: functional; procedure, shortened: as §3
Mus musculus [39] = assay: Compound was evaluated for mean day of death at 16.7 mg/kg at 48 h; format: functional; procedure, shortened: as §3
Mus musculus [40] = assay: Compound was evaluated for mean day of death at 16.7 mg/kg at 6 h; format: functional; procedure, shortened: as §3
Mus musculus [41] = assay: Compound was evaluated for mean day of death at 5.6 mg/kg at 24 h; format: functional; procedure, shortened: as §3
Mus musculus [42] = assay: Compound was evaluated for mean day of death at 5.6 mg/kg at 48 h; format: functional; procedure, shortened: as §3
Mus musculus [43] = assay: Compound was evaluated for mean day of death at 5.6 mg/kg at 6 h; format: functional; procedure, shortened: as §3
Mus musculus [44] = assay: Compound was evaluated for mean day of death at 0.6 mg/kg at 24 h; format: functional; procedure, shortened: as §3

OCC(CO)OCn1cc(Br)c2c(NO)ncnc21
IC50 (Human alphaherpesvirus 1 [1]): 2.9 µM | IC90 (Human alphaherpesvirus 1 [2]): > 100 µM | IC50 (Human betaherpesvirus 5): 1.2 µM and 10 µM | IC50 [3]: > 100 µM | IC50 (Neoplastic cell line [4]): 320 µM | Activity (L1210 [5]): 0% | IC50 (L1210 [6]): 3.7 µM

Nc1nc2c(ncn2COC(CO)CO)c(=O)[nH]1 [GANCICLOVIR]
IC50 [7]: > 100 µM | IC50 (Human alphaherpesvirus 1 [1]): 4.5 µM | IC90 (Human alphaherpesvirus 1 [2]): 1.2 µM | IC50 (Human betaherpesvirus 5): 8.7 µM | IC50 (Neoplastic cell line [8]): > 100 µM | Mortality (Mus musculus [9]): 67% | Mortality (Mus musculus [10]): 33% | Mortality (Mus musculus [11]): 80% | Mortality (Mus musculus [12]): 93% | Mortality (Mus musculus [13]): 93% | Mortality (Mus musculus [14]): 80% | Mortality (Mus musculus [15]): 73% | Mortality (Mus musculus [16]): 33% | Mortality (Mus musculus [17]): 47% | Mortality (Mus musculus [18]): 53% | Mortality (Mus musculus [19]): 27% | Mortality (Mus musculus [20]): 47% | Activity (Mus musculus [21]): 12 | Activity (Mus musculus [22]): 14 | Activity (Mus musculus [23]): 14 | Activity (Mus musculus [24]): 12 | Activity (Mus musculus [25]): 11 | Activity (Mus musculus [26]): 5 | Activity (Mus musculus [27]): 7 | Activity (Mus musculus [28]): 8 | Activity (Mus musculus [29]): 4 | Activity (Mus musculus [30]): 7 | Activity (Mus musculus [31]): 10 | Activity (Mus musculus [32]): 5 | MDD (Mus musculus [33]): 5.3 | MDD (Mus musculus [34]): 4.6 | MDD (Mus musculus [35]): 4.9 | MDD (Mus musculus [36]): 4.9 | MDD (Mus musculus [37]): 5.4 | MDD (Mus musculus [38]): 5.3 | MDD (Mus musculus [39]): 5.5 | MDD (Mus musculus [40]): 3.8 | MDD (Mus musculus [41]): 5.3 | MDD (Mus musculus [42]): 5.5 | MDD (Mus musculus [43]): 4.2 | MDD (Mus musculus [44]): 5.4
